# Source: PubChem BioAssay
# The list is not random: actives were taken first. Their share in the collection is about 2.9%.
# CAL PDZ FP-1: human CAL PDZ-peptide interaction inhibition; 330,000 compounds, 0.02% hits; Q9HD26; AID 504414; purified CAL PDZ, TMR-peptide fluorescence polarization, 1 h; inhibition, % at 20 µM;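 active = highest replicate inhibition of at least 40%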;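 note: plate controls were DMSO neutral control wells for no effect and unlabeled competitor peptide control wells for full effect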
#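 Assay system – tagged CAL PDZ protein CerCALP, purified · Timing – 1 h at RT · Compound – single point, 20 µM · Measured by – fluorescence polarization from S- and P-plane intensities, G-factor corrected · Evaluation – inhibition from polarization loss · Probe or stimulus – TMR reporter peptide T*-PRC34 · Buffer or medium – pH 7.4 phosphate-saline buffer, reducing agent, detergent, IgG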
# CAL PDZ FP-2: CAL PDZ (human) peptide binding inhibition; 300,000 compounds, 0.92% hits; purified CAL PDZ, TMR-peptide fluorescence polarization, 1 h; inhibition, % at 24.9 µM;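 active = mean inhibition of at least 30% with at least half of replicates also reaching 30%; inconclusive = no clear call, values can overlap the other calls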;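 note: 0% = DMSO neutral control and 100% = excess unlabeled competitor peptide PRC23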
# S100A4 inh HTS: inhibitors of human S100A4 binding to myosin IIA peptide. 360,000 compounds, 0.14% hits. inhibition, % at 10.7 µM. S100A4/TAMRA-MyoIIA peptide fluorescence polarization. AID 652163;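 active = mean inhibition of at least 70% across replicates, with every replicate also reaching that level; inconclusive = mean inhibition reaches 70% but some replicates fall short; inactive = mean inhibition below 70%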
# Target sequence (P26447 whole entry, looked up): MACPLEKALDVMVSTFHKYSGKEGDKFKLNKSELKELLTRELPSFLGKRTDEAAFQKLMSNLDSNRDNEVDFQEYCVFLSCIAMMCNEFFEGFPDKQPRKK
#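 Material: S100A4 monomer protein | Medium: HEPES pH 7.2 with CaCl2, KCl, NaCl, DTT, Triton | Reagent: Labelled myosin peptide probe, 5 nM | Doses: One dose per compound | Times: 5 min incubation before reading | Benchmarks: Neutral control DMSO, positive control TFP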
# SIRT5 block: sirtuin-5 (human) deacylase inhibition. Purified SirT5, succinyl-peptide AMC, trypsin-coupled fluorescence. 330,000 compounds, 1.1% hits. inhibition, % at 15 µM. Q9NXA8; in the data active = inhibition above about 15%; inconclusive = no clear call, values can overlap the other calls
# Target sequence (Q9NXA8 whole entry, looked up): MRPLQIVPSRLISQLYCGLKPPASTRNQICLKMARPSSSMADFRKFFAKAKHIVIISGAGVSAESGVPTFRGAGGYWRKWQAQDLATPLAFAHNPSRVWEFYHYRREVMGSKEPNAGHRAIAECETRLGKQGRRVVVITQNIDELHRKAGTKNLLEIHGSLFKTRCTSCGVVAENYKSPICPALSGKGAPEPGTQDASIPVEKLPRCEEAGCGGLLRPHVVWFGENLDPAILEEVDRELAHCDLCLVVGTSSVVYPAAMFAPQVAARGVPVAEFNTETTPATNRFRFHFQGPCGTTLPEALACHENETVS
# DENV2 CPE: protects cells from dengue virus 2 cytopathic effect; DENV2-infected cells, cytopathic effect rescue, plate reader; CPE inhibition, % at 9.99 µM; 350,000 compounds, 1.7% hits; AID 651640; in the data active = CPE inhibition above about 20%, passing the limit was not always enough; inconclusive = no clear call, values can overlap the other calls; tested in BHK-21 cells;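 note: 0% = median of neutral control wells and 100% = median of positive control wells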
# ERAP1 HTS inh: inhibitors of human ERAP1 aminopeptidase | Q9NZ08 | recombinant ERAP1, Leu-AMC fluorescence, 60 min | inhibition, % at 10.7 µM | 340,000 compounds, 0.15% hits | AID 652197;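 active = mean replicate inhibition of at least 30%, or all replicates individually reaching that 30% level; inactive = mean below 30% and not every replicate reaching it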;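 note: 0% = neutral control wells and 100% = L-leucinethiol positive control wells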
# * marks the source's active call; other numbers are inactive results; ? = inconclusive; . = not tested or not shown.
SMILES,CAL PDZ FP-1,CAL PDZ FP-2,S100A4 inh HTS,SIRT5 block,DENV2 CPE,ERAP1 HTS inh
COc1ccc(NC(=O)NC2(C(=O)N3CCN(C)CC3)CCCCC2)cc1,10,61*,-3,0,5,-7
CCCN1C[C@H](C)[C@H](OC)CN(C)C(=O)c2cc(NC(=O)c3ccc(F)cc3)ccc2OC[C@@H]1C,.,.,-1,6,-10,0
CC(C)(O)CN(C(=O)C(c1ccccc1)c1ccccc1)C1CCCCC1,0,31*,-2,-2,-12,-2
CN(C)C(=O)c1ccc(-c2ccc3c(c2)[C@H]2[C@H](CCN2C(=O)C2CCC2)[C@@H](CO)N3C)cc1,.,.,-1,4,-8,0
CO[C@@H]1CN(C)C(=O)c2ccc(NC(=O)CN(C)C)cc2OC[C@@H](C)N(C(=O)C2CCOCC2)C[C@H]1C,.,.,6,-2,1,-3
O=C(NCCNC(=O)Oc1cccc2ccccc12)Oc1cccc2ccccc12,-1,-7,-1,26*,11,0
CC(=O)c1ccc(OCCCC(=O)Nc2cc(Cl)ccc2-n2cncn2)cc1,-3,0,-3,-2,56*,-2
C[C@H](CO)N1C[C@H](C)[C@@H](CN(C)S(=O)(=O)c2ccc(Cl)cc2)OCc2ccccc2-c2ccccc2C1=O,.,.,6,.,-4,0
C/C=C/c1cccc(-c2nc(C(=O)NCCC)cc3c2[C@@H](CCO)N([S@](=O)C(C)(C)C)C3)c1,.,.,-49,-1,8,0
COc1ccc(S(=O)(=O)Nc2ccc3c(c2)C(=O)N([C@@H](C)CO)C[C@H](C)[C@@H](CN(C)C(=O)Nc2ccc(F)cc2)OCCCC[C@@H](C)O3)cc1,.,.,-24,16*,18,0
CO[C@@H]1CN(C)C(=O)c2ccc(NC(=O)Nc3cccc(Cl)c3)cc2OC[C@H](C)N(C(=O)Nc2c(C)noc2C)C[C@H]1C,.,.,2,4,31*,2
CCn1c(-c2nn(-c3ccccc3)ccc2=O)n[nH]c1=S,-4,-1,-3,-1,-8,7
Cc1ccc(-c2cc(-c3c(C)nn(C)c(=O)c3N)[nH]n2)cc1,0,42*,6,-1,-1,3
O=C(Nc1ccc2c(c1)[C@H]1C[C@@H](CC(=O)N3CCCCC3)O[C@@H](CO)[C@H]1O2)c1ccc2c(c1)OCO2,.,.,0,2,-5,2
Cn1c(=O)c2sc3c(c2n(CC(=O)Nc2ccccc2)c1=O)COC(C)(C)C3,-1,31*,-3,-1,-4,1
Cc1ccc(S(=O)(=O)N2CC[C@@H]3[C@H]2c2cc(Br)ccc2N[C@@H]3CO)cc1,.,.,2,15*,11,2
CO[C@@H]1CN(C)C(=O)c2cc(NC(=O)C3CC3)ccc2OC[C@H](C)N(Cc2cccc(F)c2)C[C@@H]1C,.,.,-2,1,-11,1
Cc1noc(C)c1NC(=O)N[C@@H]1CC[C@H](CCNC(=O)C2CCOCC2)O[C@@H]1CO,.,.,98*,-53,-4,-2
O=C(OCCc1cc2ccccc2c(=O)o1)c1ccc(F)cc1,0,-5,-10,33*,10,1
C/C=C/c1ccc([C@H]2[C@@H](CO)N(CCC(F)(F)F)C23CN(C(=O)CC2CC2)C3)cc1,.,.,1,5,65*,2
C=CCc1ccc(OCCCNCc2ccccc2)c(OC)c1,-1,-3,2,-3,43*,-1
CCCNC(=O)N1CC2(C1)[C@@H](c1ccccc1)[C@@H](CO)N2Cc1cccc(F)c1,.,.,7,0,2,-2
CCN(CC(=O)Nc1c(F)cccc1F)C(=O)CCCc1c[nH]c2ccccc12,0,-4,-1,1,-10,0
COc1ccc(NC(=O)Nc2ccc3c(c2)C(=O)N([C@@H](C)CO)C[C@H](C)[C@H](CN(C)C(=O)Nc2cccc4ccccc24)O3)cc1,.,.,1,2,31*,-1
CCCCn1c(SCC(=O)Nc2nc(C)cs2)nnc1-c1cccnc1,0,-6,0,17*,-1,-2
SMILES,CAL PDZ FP-1,CAL PDZ FP-2,S100A4 inh HTS,SIRT5 block,DENV2 CPE,ERAP1 HTS inh
O=C(NCc1ccco1)C1(S(=O)(=O)c2ccccc2)CC=CC1,0,-2,-12,.,41*,-2
C[N+](C)(C)CCCNC(=O)c1ccc(/C=N/O)nc1,-4,-2,-1,-3,0,109*
COc1ccc(NC(=O)N(C)C[C@H]2Oc3ccc(NS(=O)(=O)c4ccc(OC)cc4)cc3CC(=O)N([C@H](C)CO)C[C@H]2C)cc1,.,.,-12,20*,-6,2
CCOC(=O)N1CCN(C(=O)C2CCC(=O)N(Cc3cccc(C(F)(F)F)c3)C2)CC1 (centres undefined),-2,0,-7,21*,4,-2
Cc1noc(C)c1COC(=O)CCc1nc2ccccc2c(=O)[nH]1,.,45*,.,.,.,.
CN(CC(=O)Nc1ccc(F)cc1)C(=O)CCc1nc2sc3c(c2c(=O)[nH]1)CCCC3,0,5,-2,1,19,-2
O=C(c1cccc(S(=O)(=O)N2CCOCC2)c1)N1CCN(S(=O)(=O)c2cccc([N+](=O)[O-])c2)CC1,-2,-3,-4,-3,-10,-1
O=C(Nc1ccccc1F)N[C@H]1CC[C@H](CCNS(=O)(=O)c2ccc(Cl)cc2)O[C@@H]1CO,.,.,9,1,-8,0
COc1ccc(S(=O)(=O)Nc2ccc3c(c2)CC(=O)N([C@H](C)CO)C[C@@H](C)[C@H](CN(C)S(=O)(=O)c2ccc(F)cc2)O3)cc1,.,.,.,.,43*,.
CC(C)N1C(=O)[C@@]2(Cc3ccccc31)c1ccccc1C(=O)N(Cc1ccccc1)[C@H]2c1ccc(CO)cc1,.,.,2,1,16,1
Cc1cc(C)c(C(=O)NC2CCCc3c2cnn3-c2ccc(C)c(C)c2)c(=O)[nH]1 (centres undefined),0,-2,0,-3,106*,0
COc1ccc(NC(=O)N(C)C[C@H]2Oc3c(NC(=O)C4CCCCC4)cccc3C(=O)N([C@@H](C)CO)C[C@H]2C)cc1,.,.,.,-2,2,.
CCOc1ccc2ccccc2c1C(=O)N1CCN(c2ccccc2)CC1,0,-1,1,19*,-10,0
O=C(N[C@@H]1CC[C@H](CCNS(=O)(=O)c2ccc(Cl)cc2)O[C@H]1CO)c1cnccn1,.,.,3,-6,-5,0
CCNC(=O)C[C@H]1CC[C@@H]2[C@@H](COc3ccc(NC(=O)Nc4ccc(Cl)cc4)cc3C(=O)N2C)O1,.,.,5,0,11,1
Cc1noc(C)c1NC(=O)Nc1ccc2c(c1)C(=O)N([C@H](C)CO)C[C@@H](C)[C@H](CN(C)Cc1ccccc1)O2,.,.,-9,3,-7,5
